Laboratory results reported in paper PMC7065888 (Science Advances, 2020).

Experiments:
recombinant mouse RBP2 = assay type: binding; details: holo-RBP2 incubated with 2 molar excess of compound, room temperature, 15 min
mouse RBP2 = biological target: T1, mouse RBP2 (Mus musculus, UniProt Q08652); assay type: binding
T1 sequence (Q08652 1-134): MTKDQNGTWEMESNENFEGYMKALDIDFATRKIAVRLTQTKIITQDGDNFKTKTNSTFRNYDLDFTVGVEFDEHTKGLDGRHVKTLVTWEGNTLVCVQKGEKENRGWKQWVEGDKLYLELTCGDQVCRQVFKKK

recombinant apo-RBP2 = assay type: binding, mouse; details: MS/MS-based detection
Summary of the method: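 Purified recombinant mouse RBP2 in apo form was incubated with the test lipid. The protein was then chromatographically repurified to strip unbound ligand, and lipid still associated with the protein was detected by tandem mass spectrometry.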

RBP2 = details: cited from earlier work

| SMILES | displacement of retinol from its RBP2 binding pocket (recombinant mouse RBP2) | also measured |
| --- | --- | --- |
| CCCCC/C=C\C/C=C\C/C=C\C/C=C\CCCC(=O)OC[C@@H](O)CO [1-AG, 1-arachidonoylglycerol] | displaced retinol |  |
| CCCCC/C=C\C/C=C\C/C=C\C/C=C\CCCC(=O)OC(CO)CO [2-AG, 2-arachidonoylglycerol] | displaced retinol | Kd (mouse RBP2): 27.1 ± 2.4 nM; ligand bound to RBP2 after chromatographic repurification (recombinant apo-RBP2): remained bound to RBP2 |
| CCCCC/C=C\C/C=C\CCCCCCCC(=O)OC(CO)CO [2-LG, 2-lineoylglycerol] | displaced retinol |  |
| CCCCCCCC/C=C\CCCCCCCC(=O)OC(CO)CO [2-OG, 2-oleoylglycerol] | displaced retinol | Kd (mouse RBP2): 65.4 ± 4.4 nM |
| CCCCC/C=C\C/C=C\C/C=C\C/C=C\CCCC(=O)NCCO [AEA, N-arachidinoylethanolamine] | little displacement | fold less effective than MAGs in displacing bound retinol from RBP2 (mouse RBP2; fluorescence emission spectra of holo-RBP2): ~ 25 fold |
| CCCCC/C=C\C/C=C\CCCCCCCC(=O)NCCO [LEA, N-linoleoylethanolamine] | little displacement |  |
| CCCCCCCCCCCCCC(=O)NCCO [MEA, N-myristoylethanolamine] | little displacement |  |
| CC1=C(/C=C/C(C)=C/C=C/C(C)=C/C=O)C(C)(C)CCC1 [retinaldehyde] |  | Kd for binding to RBP2 relative to the Kd values reported here for 2-MAG binding (RBP2): two to six times higher |
| CC1=C(/C=C/C(C)=C/C=C/C(C)=C/CO)C(C)(C)CCC1 [retinol, all-trans-retinol] |  | Kd for binding to RBP2 relative to the Kd values reported here for 2-MAG binding (RBP2): two to six times higher |
